Source: PubChem BioAssay
NPY2 pot ag – NPY-Y2 potentiators or agonists, primary screen, cell-based; Neuropeptide Y receptor type 2 (Homo sapiens), P49146; cells expressing NPY-Y2, potentiator/agonist read-out; activation, % at 3.6 µM; 220,000 compounds, 0.45% hits; in the data active = activation above about 27%;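 also: cells stimulated with NPY near EC25 plus isoproterenol at EC100; 0% = vehicle plus submaximal agonist and 100% = vehicle plus saturating agonist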
Target sequence (P49146 whole entry, looked up): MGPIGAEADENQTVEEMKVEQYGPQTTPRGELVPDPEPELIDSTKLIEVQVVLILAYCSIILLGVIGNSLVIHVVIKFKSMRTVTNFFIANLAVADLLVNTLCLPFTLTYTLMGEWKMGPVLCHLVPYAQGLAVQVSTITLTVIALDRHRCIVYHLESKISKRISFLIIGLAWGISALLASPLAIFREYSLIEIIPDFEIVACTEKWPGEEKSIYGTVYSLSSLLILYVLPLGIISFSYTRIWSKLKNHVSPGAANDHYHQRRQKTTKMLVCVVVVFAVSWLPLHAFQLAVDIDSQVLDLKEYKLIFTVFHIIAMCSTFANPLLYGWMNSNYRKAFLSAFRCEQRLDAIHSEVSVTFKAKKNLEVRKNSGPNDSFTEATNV
RAM inhibit – inhibitors of the yeast RAM network, primary screen, dse1pr::URA3 reporter, 5-FOA selection; 190,000 compounds, 1.8% hits; inhibition, % at 50 µM; S. cerevisiae dse1pr::URA3 reporter, 5-FOA growth OD615, 2 d; analog-sensitive cbk1-as2 kinase mutant strain; AID 868, 2007;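 active = inhibition above a set limit, 3 SD over mean compound inhibition, cut at about 8.4% in these data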;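 also: 0% = DMSO-only wells with no growth and 100% = 10 µM 1-NA-PP1 full growth; inhibition rescues growth on 5-FOA so higher OD means more RAM inhibition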
INS promoter inh – inhibitors of insulin promoter-driven GFP, primary screen, imaging, TRM-6 cells, eGFP reporter, cell count; reporter expression induced with tamoxifen; inhibition, % at 2 µM; 130,000 compounds, 0.9% hits;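 active = inhibition above the mean plus 3 SD, with well images judged a real hit on visual review, cut at about 60% in these data, passing the limit was not always enough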
NPY-Y1 PAM-ag – NPY-Y1 receptor potentiators or agonists, primary screen, cell-based; Neuropeptide Y receptor type 1 (Homo sapiens), P25929; NPY-Y1 expressing cells, potentiator/agonist activation; activation, % at 3.6 µM; 220,000 compounds, 0.37% hits; in the data active = activation above about 33%, passing the limit was not always enough;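 also: cells stimulated with NPY at EC10 then isoproterenol at EC100; 0% = low agonist plus stimulus and 100% = saturating agonist plus stimulus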
NPY Y1 blocker – NPY-Y1 receptor antagonists, primary screen, cell-based; HEK293-CNG Y1 cells, membrane potential fluorescence; NPY at EC95, then isoproterenol; 200,000 compounds, 1% hits; Neuropeptide Y receptor type 1 (Homo sapiens), P25929; inhibition, % at 3.6 µM;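 active = inhibition above the campaign mean inhibition of all tested compounds plus 3 SD, cut at about 20% in these data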;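 also: 0% = DMSO wells given NPY plus isoproterenol and 100% = isoproterenol alone without NPY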
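System: HEK293 cells with Y1 receptor plus CNG channel / Probe or stimulus: NPY 25 nM then isoproterenol 1 µM plus Ro 20-1724 25 µM / Compound: one concentration, 3.6 µM, in 0.4% DMSO / Schedule: compound incubation 1 h at room temperature, readout 45 min post-stimulation / Measured by: membrane potential fluorescence / Read-out: % inhibition of NPY effect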
NPY-Y2 antag – NPY-Y2 receptor antagonists, primary screen, cell-based | 140,000 compounds, 0.99% hits | NPY-Y2 expressing cells, antagonist mode | inhibition, % at 2.7 µM | AID 793, 2007;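 also: 0% = vehicle with agonist challenge and 100% = reference antagonist with challenge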
NPY-Y1 ant conf – NPY-Y1 receptor antagonists, retest of hits, confirmation, HEK293-CNG cells, membrane potential fluorescence, triplicate. inhibition, % at 3.6 µM. 1,200 compounds, 21% hits. shares compounds with NPY Y1 blocker. cAMP; NPY challenge against isoproterenol-raised cAMP; in the data active = inhibition above about 20%;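 also: 0% = vehicle with agonist plus stimulus and 100% = stimulus alone without agonist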
NPY-Y2 antag ct – NPY-Y2 receptor antagonists, selectivity check, confirmation, counter-screen for NPY-Y1 antagonist project, HEK293-CNG cells, membrane potential fluorescence, triplicate; shares compounds with NPY Y1 blocker; antagonism; cells given NPY, then isoproterenol; inhibition, % at 3.6 µM; 1,200 compounds, 28% hits;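 also: 0% = DMSO with agonist challenge and 100% = reference antagonist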
Starred values were filed as active, the others as inactive; · = no result shown. A selection: hits, their analogues and other compounds. The true share with any hit is near 3.8%. Rule as the data show it, unless noted: active = inhibition above about 17%; inactive = the rest.

SMILES	NPY2 pot ag	RAM inhibit	INS promoter inh	NPY-Y1 PAM-ag	NPY Y1 blocker	NPY-Y2 antag	NPY-Y1 ant conf	NPY-Y2 antag ct
CCCCC(O)(CCCC)C(=O)NN(C(=O)OC)c1ccccc1	6.5	1.2	-33.3	-5.8	26.1*	8.4	24.8*	10.8
CC(NC(=O)Cn1c(NCCO)nc2ccccc21)C1CC2CCC1C2 (stereo not given)	-11.7	-0.5	·	-39.2	40.1*	·	25.1*	12.1
c1ccc2c(c1)nc(NCc1ccc3c(c1)OCO3)n2CCN1CCOCC1	-5.3	1.8	·	-26.8	3.5	·	·	·
Cc1ccccc1NC(=O)C1CCCN(S(=O)(=O)c2cccc3cccnc23)C1 (stereo not given)	-9.1	1.4	·	8.4	96.4*	-0.3	1.8	2.5
O=C1c2cccc3c(N4CCCCC4)ccc(c23)C(=O)N1c1ccc(O)cc1	-17.7	7.7	·	-20.8	22.4*	·	15.4	20.0*
CCCc1[nH]nc2c1C(c1ccsc1)C(C#N)=C(N)O2 (stereo not given)	-2.4	0.9	-50.0	14.8	40.0*	·	37.5*	22.3*
CCCCOC(=O)c1cc(=O)[nH]c2ccc(C)cc12	2.7	2.7	·	-5.1	22.0*	·	10.3	7.5
COC(=O)c1ccc(S(=O)(=O)N2CCN(C(c3ccccc3)c3ccccc3)CC2)n1C	-8.8	·	·	-4.1	·	·	·	·
CC(C)(C)c1ccc(NC(=O)N2CCN(c3ccc([N+](=O)[O-])cn3)CC2)cc1	15.5	·	·	21.0	·	·	·	·
CCNC(=O)c1c(NC(=O)C2COc3ccccc3O2)sc2c1CCCC2 (stereo not given)	-13.8	4.4	-26.7	-39.7	-0.5	4.1	·	·
CCCSC1=C(C#N)C(c2ccc(Cl)cc2Cl)CC(=O)N1 (stereo not given)	-0.3	2.9	0.0	-6.8	3.4	1.8	·	·
Cc1cccc2cc(CN(Cc3ccco3)C(=O)Nc3cccc(C#N)c3)c(Cl)nc12	-32.5	1.2	17.9	-27.2	34.1*	9.1	18.6	8.6
CC(C)CC1(C)NC(=O)N(CC(=O)Nc2cccc(S(=O)(=O)N(C)c3ccccc3)c2)C1=O (stereo not given)	-20.1	2.9	-31.6	-51.9	50.7*	·	45.9*	50.5*
O=S(=O)(c1ccc(Br)cc1)n1c(Cc2ccccc2)nc2ccccc21	-3.9	0.7	·	2.8	20.8*	3.8	3.1	4.2
CCOc1ccccc1CN1CCN(Cc2cccc3nonc23)CC1CCO (stereo not given)	1.2	0.5	-66.7	18.8	29.0*	·	3.2	5.7
Cn1c(=O)c2c(nc(NCCOc3ccc(F)cc3)n2C)n(C)c1=O	10.1	1.4	·	4.4	-2.4	·	·	·
c1ccc(-c2ccccc2OCCCN2CCCCCC2)cc1	-9.9	1.3	·	-14.9	26.1*	·	11.5	12.7
CN1CCN(c2nc(-c3ccccc3)c3cc(Cl)ccc3n2)CC1	-32.5	2.1	-35.7	-50.1	11.5	14.5	·	·
O=C(COc1ccc(S(=O)(=O)NC2CCCCC2)cc1)N1CCN(c2ccc(F)cc2)CC1	-19.3	2.1	·	6.1	-1.9	0.2	·	·
Cc1nc(N2CCCCC2)c2c(C)c(C(=O)Nc3ccccc3C(F)(F)F)sc2n1	-37.2	0.6	42.9	-47.5	26.9*	·	22.3*	14.7
Cn1c(Cc2cccs2)nnc1SCC(=O)N1CCCc2ccccc21	-1.2	0.1	-3.6	10.6	0.6	2.8	·	·
CCN(CC)c1ccc(S(=O)(=O)N2CCOCC2)cc1NC(=O)CN1CCc2ccccc2C1	10.1	0.5	-48.6	22.6	23.1*	·	2.0	7.8
COc1c(OC(C)=O)ccc(/C=N\NC(=O)c2ccc(Br)cc2)c1[N+](=O)[O-]	-6.6	3.2	0.0	7.8	-0.1	·	·	·
O=C(C1CC1)N(CCN(Cc1ccccc1)C(=O)C1CC1)Cc1ccccc1	-8.7	0.1	-250.0	-25.5	54.6*	15.5	39.6*	24.2*
O=C(Cc1ccc(Cl)cc1)NC(=S)Nc1ccccc1N1CCOCC1	1.4	3.5	·	11.9	-0.2	1.0	·	·
SMILES	NPY2 pot ag	RAM inhibit	INS promoter inh	NPY-Y1 PAM-ag	NPY Y1 blocker	NPY-Y2 antag	NPY-Y1 ant conf	NPY-Y2 antag ct
Cc1noc(C)c1S(=O)(=O)N(C)CC(=O)NCc1ccccc1	2.3	0.3	·	7.7	-0.9	0.2	·	·
CCCCC(O)(CCCC)C(=O)NN(C(=O)OCC)c1ccccc1	-11.0	0.4	·	-24.1	33.7*	16.2	9.8	8.6
CCc1n[nH]c(=S)n1/N=C/c1ccc2c(c1)OCO2	-14.7	2.0	8.6	-5.5	4.8	4.0	·	·
CCc1ccc(-c2nc(CN3CCC(C(=O)NCCc4ccc(OC)c(OC)c4)CC3)c(C)o2)cc1	-24.7	1.0	·	-56.1	28.1*	13.2	4.3	16.4
Fc1ccccc1-c1nc2ccccc2[nH]1	4.0	0.8	·	19.0	-4.5	·	·	·
COc1ccc(-c2nc3ccccn3c2CN2CCN(c3ccccc3F)CC2)cc1	-5.7	1.0	-66.7	-71.4	30.0*	·	26.6*	20.7*
Nc1nn(-c2ccccc2)nc1C(=O)OCc1ccccc1F	-15.0	6.7	-7.7	-27.1	30.1*	·	8.0	6.9
COc1ccc(C(=O)OCC(=O)Nc2cc(C)c(C)cc2[N+](=O)[O-])cc1	-16.3	6.5	-33.3	-2.7	0.7	2.3	·	·
COc1ccccc1NC(=O)C1CCC(CNc2c(N3CCCCC3)c(=O)c2=O)CC1 (stereo not given)	-17.3	·	·	-17.4	·	·	·	·
CN1CCC(Oc2ccccc2Sc2ccc(C(F)(F)F)cc2)CC1	-10.2	0.4	-44.8	-38.4	29.8*	15.9	8.3	15.2
O=C(Nc1ccc2oc(=O)ccc2c1)c1cccnc1	3.4	1.9	-2.8	4.6	-0.3	3.4	·	·
CCS(=O)(=O)c1ccc2oc(SCC(=O)NCCc3ccc(F)cc3)nc2c1	12.7	1.4	0.0	-4.7	6.0	·	·	·
CSc1ccccc1NC(=O)CSCc1ccc(Br)cc1	-20.4	-1.1	-16.3	-23.1	26.9*	12.2	1.0	4.8
CCCN1CCC(NC(=S)Nc2ccc(S(N)(=O)=O)cc2)CC1	4.3	1.9	·	-6.4	0.0	·	·	·
CCN(CC)S(=O)(=O)c1ccc(-c2nnc(SCC(=O)c3ccc(OC)cc3)o2)cc1	9.2	6.2	57.1	4.2	-0.5	2.2	·	·
